Source: ChEMBL document CHEMBL3414452, “Synthesis and in vitro antiplasmodial evaluation of 7-chloroquinoline-chalcone and 7-chloroquinoline-ferrocenylchalcone conjugates” (Eur J Med Chem, 2015)

tested on: not listed separately; assay: Selectivity index, ratio of IC50 for human HeLa cells to IC50 for CQ-resistant Plasmodium falciparum W2; assay type: toxicity, cell-based; details: read-out: Ratio IC50
Method in brief: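 Ratio of HeLa IC50 to W2 IC50. HeLa cells grown in DMEM with penicillin/streptomycin to 70% confluency, dosed from DMSO stocks, and incubated 24 h at 37 °C in CO2. Cells were then washed, trypsinized, stained with trypan blue for about 10 min at room temperature, and viable/dead cells counted by hemacytometer. IC50 fitted from counts.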

Row | Compound | selectivity ratio
1 | COc1ccc(C(=O)/C=C/c2ccc(OCC(=O)NCCCCCCNc3ccnc4cc(Cl)ccc34)cc2)cc1 | 1130
2 | COc1ccc(/C=C/C(=O)c2ccc(OCC(=O)NCCCCCCNc3ccnc4cc(Cl)ccc34)cc2)cc1 | 1400

tested on: Plasmodium falciparum; assay: Antimalarial activity against CQ-resistant Plasmodium falciparum W2 assessed as parasite growth inhibition after 48 hrs by YOYO-1 dye based flow cytometry; assay type: functional, organism-based; details: W2, 48 h
Method in brief: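 W2 strain cultured in RPMI-1640 with 10% human serum, sorbitol-synchronized (5%). Ring-stage microcultures exposed to a range of compound concentrations (DMSO ≤0.1% final; 0.1% DMSO controls) for 48 h. Fixed 48 h in 1% formaldehyde/PBS pH 7.4 at room temperature, stained with 1 nM YOYO-1 in 0.1% Triton X-100/PBS, and parasitemia read by flow cytometry. IC50 from nonlinear fit of duplicate experiments.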

Row | Compound | IC50
3 | COc1ccc(C(=O)/C=C/c2ccc(OCC(=O)O)cc2)cc1 | > 10000 nM
4 | O=C(O)COc1ccc(/C=C/C(=O)c2ccccc2)cc1 | > 10000 nM
5 | O=Cc1ccc(OCC(=O)NCCNc2ccnc3cc(Cl)ccc23)cc1 | 419 nM
6 | O=Cc1ccc(OCC(=O)NCCCNc2ccnc3cc(Cl)ccc23)cc1 | 73.4 nM
7 | O=Cc1ccc(OCC(=O)NCCCCNc2ccnc3cc(Cl)ccc23)cc1 | 444 nM
8 | O=Cc1ccc(OCC(=O)NCCCCCCNc2ccnc3cc(Cl)ccc23)cc1 | 875 nM
9 | O=C(COc1ccc(/C=C/C(=O)c2ccccc2)cc1)NCCNc1ccnc2cc(Cl)ccc12 | 905 nM
10 | O=C(COc1ccc(/C=C/C(=O)c2ccccc2)cc1)NCCCNc1ccnc2cc(Cl)ccc12 | 109 nM
11 | O=C(COc1ccc(/C=C/C(=O)c2ccccc2)cc1)NCCCCNc1ccnc2cc(Cl)ccc12 | 139 nM
12 | COc1ccc(C(=O)/C=C/c2ccc(OCC(=O)NCCNc3ccnc4cc(Cl)ccc34)cc2)cc1 | 379 nM
13 | COc1ccc(C(=O)/C=C/c2ccc(OCC(=O)NCCCNc3ccnc4cc(Cl)ccc34)cc2)cc1 | 221 nM
14 | COc1ccc(C(=O)/C=C/c2ccc(OCC(=O)NCCCCNc3ccnc4cc(Cl)ccc34)cc2)cc1 | 63 nM
15 | COc1ccc(C(=O)/C=C/c2ccc(OCC(=O)NCCCCCCNc3ccnc4cc(Cl)ccc34)cc2)cc1 | 35.4 nM
16 | O=C(O)COc1ccc(C(=O)/C=C/c2ccccc2)cc1 | > 10000 nM
17 | COc1ccc(/C=C/C(=O)c2ccc(OCC(=O)O)cc2)cc1 | > 10000 nM
18 | CC(=O)c1ccc(OCC(=O)NCCNc2ccnc3cc(Cl)ccc23)cc1 | 558 nM
19 | CC(=O)c1ccc(OCC(=O)NCCCNc2ccnc3cc(Cl)ccc23)cc1 | 173 nM
20 | CC(=O)c1ccc(OCC(=O)NCCCCNc2ccnc3cc(Cl)ccc23)cc1 | 148 nM
21 | CC(=O)c1ccc(OCC(=O)NCCCCCCNc2ccnc3cc(Cl)ccc23)cc1 | 71.1 nM
22 | O=C(COc1ccc(C(=O)/C=C/c2ccccc2)cc1)NCCNc1ccnc2cc(Cl)ccc12 | 840 nM
23 | O=C(COc1ccc(C(=O)/C=C/c2ccccc2)cc1)NCCCNc1ccnc2cc(Cl)ccc12 | 46.3 nM
24 | O=C(COc1ccc(C(=O)/C=C/c2ccccc2)cc1)NCCCCNc1ccnc2cc(Cl)ccc12 | 398 nM
25 | O=C(COc1ccc(C(=O)/C=C/c2ccccc2)cc1)NCCCCCCNc1ccnc2cc(Cl)ccc12 | 4070 nM
26 | COc1ccc(/C=C/C(=O)c2ccc(OCC(=O)NCCNc3ccnc4cc(Cl)ccc34)cc2)cc1 | 2740 nM
27 | COc1ccc(/C=C/C(=O)c2ccc(OCC(=O)NCCCNc3ccnc4cc(Cl)ccc34)cc2)cc1 | 50.5 nM
28 | COc1ccc(/C=C/C(=O)c2ccc(OCC(=O)NCCCCNc3ccnc4cc(Cl)ccc34)cc2)cc1 | 170 nM
29 | COc1ccc(/C=C/C(=O)c2ccc(OCC(=O)NCCCCCCNc3ccnc4cc(Cl)ccc34)cc2)cc1 | 17.8 nM
30 | C[C@@H]1CC[C@H]2[C@@H](C)C(=O)O[C@@H]3O[C@@]4(C)CC[C@@H]1[C@]32OO4 [ARTEMISININ] | 6.5 nM

tested on: HeLa; assay: Cytotoxicity against human HeLa cells after 24 hrs by trypan blue dye exclusion assay; assay type: cell-based; details: not given
Method in brief: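 HeLa cells grown in DMEM with penicillin/streptomycin. Compound from DMSO stock was added once cultures reached 70% confluency, then incubated 24 h at 37 °C under CO₂. Cells were PBS-washed, detached with 0.25% trypsin for 5 min, and resuspended in PBS. Trypan blue was added for about 10 min at room temperature. Viable and dead cells were counted by hemacytometer, and IC₅₀ derived.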

Row | Compound | IC50
31 | COc1ccc(C(=O)/C=C/c2ccc(OCC(=O)NCCCCCCNc3ccnc4cc(Cl)ccc34)cc2)cc1 | 40000 nM
32 | COc1ccc(/C=C/C(=O)c2ccc(OCC(=O)NCCCCCCNc3ccnc4cc(Cl)ccc34)cc2)cc1 | 25000 nM
